ChEMBL document CHEMBL1137351, “Discovery of conformationally constrained tetracyclic compounds as potent hepatitis C virus NS5B RNA polymerase inhibitors” (J Med Chem, 2006)
pEC50, pIC50: −log10 of the molar value.

Assays:
[1] = molecular target: RNA-directed RNA polymerase (Hepacivirus hominis, UniProt O39930); experiment: Inhibition of HCV NS5B RNA polymerase
Huh-5-2 [2] = experiment: Inhibition of replication of HCV 1b BK RNA in Huh5-2 cells in presence of 10% fetal calf serum; format: functional, cell-based, Hepacivirus hominis; conditions: Homo sapiens, genotype 1b BK
Method in brief: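 Huh-5-2 cells carrying the HCV replicon, assayed in medium with 10% FCS. EC50 is the mean of three independent experiments, with standard deviations within 30% of the mean.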

Caco-2 [3] = experiment: Cytotoxicity against Caco-2 cells; format: functional; conditions: Homo sapiens
[4] = (§1) Permeability across Caco-2 cells; format: ADME, cell-based; conditions: human, read-out: permeability
Huh-5-2 [5] = experiment: Inhibition of replication of HCV 1b BK RNA in Huh5-2 cells in presence of 10% fetal calf serum and 4% human serum albumin; format: functional, cell-based, Hepacivirus hominis; conditions: genotype 1b BK
Method in brief: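 Huh-5-2 replicon cells in medium with 10% FCS plus 4% human serum albumin. EC50 is the average of two experiments.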

Caco-2 [6] = experiment: as §1; format: ADME, cell-based; conditions: human

Chain of RNA-directed RNA polymerase (O39930 whole entry): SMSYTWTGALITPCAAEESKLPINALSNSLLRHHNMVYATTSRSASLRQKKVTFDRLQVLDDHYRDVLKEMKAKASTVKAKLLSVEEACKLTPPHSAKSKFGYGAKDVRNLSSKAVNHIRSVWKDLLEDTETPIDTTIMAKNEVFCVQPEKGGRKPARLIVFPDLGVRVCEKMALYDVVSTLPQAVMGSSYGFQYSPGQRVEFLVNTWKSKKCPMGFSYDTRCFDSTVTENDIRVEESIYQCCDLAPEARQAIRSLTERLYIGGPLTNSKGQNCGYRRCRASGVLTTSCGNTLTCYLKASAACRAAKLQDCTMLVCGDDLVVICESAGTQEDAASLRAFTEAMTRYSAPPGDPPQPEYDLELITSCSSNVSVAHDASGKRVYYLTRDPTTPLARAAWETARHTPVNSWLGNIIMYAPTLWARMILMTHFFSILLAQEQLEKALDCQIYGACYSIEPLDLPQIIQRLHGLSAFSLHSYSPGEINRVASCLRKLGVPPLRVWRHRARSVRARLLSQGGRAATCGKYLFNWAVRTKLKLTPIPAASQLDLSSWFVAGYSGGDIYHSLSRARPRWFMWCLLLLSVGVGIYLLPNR

| Compound | pIC50 [1] | pEC50 (Huh-5-2 [2]) | Papp [4] | pEC50 (Huh-5-2 [5]) | Activity (Caco-2 [6]) | CC50 (Caco-2 [3]) |
| --- | --- | --- | --- | --- | --- | --- |
| Cn1c(-c2ccc(OCc3ccccc3)cc2)c(C2CCCCC2)c2ccc(C(=O)O)cc21 | 6.92 |  |  |  |  |  |
| Cl.Cl.O=C(O)c1ccc2c(C3CCCCC3)c3n(c2c1)CCN(CCN1CCCCC1)c1ccccc1-3 | 8.05 | 7.46 | 18.6 ×10⁻⁶ cm/s | 7.08 |  | > 20000 nM |
| O=C(O)c1ccc2c(C3CCCCC3)c3n(c2c1)CCCc1ccccc1-3 | 7.11 | 5.52 |  |  |  |  |
| O=C(O)c1ccc2c(C3CCCCC3)c3n(c2c1)CCSc1ccccc1-3 | 7.42 | 5.85 |  |  |  |  |
| O=C(O)c1ccc2c(C3CCCCC3)c3n(c2c1)CCN(CCc1ccccc1)c1ccccc1-3 | 7.59 | 6.51 |  |  | Active | > 20000 nM |
| O=C(O)c1ccc2c(C3CCCCC3)c3n(c2c1)CCOc1cc(OCc2ccccc2)ccc1-3 | 7.77 |  |  |  |  |  |
| O=C(O)c1ccc2c(C3CCCCC3)c3n(c2c1)Cc1ccccc1-3 | 6.68 | < 5.00 |  |  |  |  |
| O=C(O)c1ccc2c(C3CCCCC3)c3n(c2c1)COc1ccccc1-3 | 6.85 | 5.38 |  |  |  |  |
| Cl.O=C(O)c1ccc2c(C3CCCCC3)c3n(c2c1)CCNc1ccccc1-3 | 7.68 | 6.24 | 55.9 ×10⁻⁶ cm/s | < 5.00 |  | > 20000 nM |

Now from value to compound, other results behind:

| pIC50 [1] | pEC50 (Huh-5-2 [2]) | Papp [4] | pEC50 (Huh-5-2 [5]) | Activity (Caco-2 [6]) | Compound | CC50 (Caco-2 [3]) |
| --- | --- | --- | --- | --- | --- | --- |
| 7.59 | 6.07 |  |  |  | O=C(O)c1ccc2c(C3CCCCC3)c3n(c2c1)CCOc1ccccc1-3 |  |
| 7.39 | 6.26 |  |  | Active | O=C(O)c1ccc2c(C3CCCCC3)c3n(c2c1)CCN(Cc1ccccc1)c1ccccc1-3 | > 20000 nM |
| 7.74 | 7.28 | 19.2 ×10⁻⁶ cm/s | 6.70 |  | CN(C)CCN1CCn2c(c(C3CCCCC3)c3ccc(C(=O)O)cc32)-c2ccccc21.Cl.Cl | > 20000 nM |
| 7.72 | 6.23 |  | 5.19 | Active | CN1CCn2c(c(C3CCCCC3)c3ccc(C(=O)O)cc32)-c2ccccc21 | > 20000 nM |
| 6.92 | 5.96 |  |  | Active | CC(=O)N1CCn2c(c(C3CCCCC3)c3ccc(C(=O)O)cc32)-c2ccccc21 | > 20000 nM |
| 6.85 | 5.22 |  |  |  | O=C(O)c1ccc2c(C3CCCCC3)c3n(c2c1)CCc1ccccc1-3 |  |
| 7.62 | 6.68 | 51.9 ×10⁻⁶ cm/s | 5.37 |  | CN(C)C(=O)CN1CCn2c(c(C3CCCCC3)c3ccc(C(=O)O)cc32)-c2ccccc21 | > 20000 nM |
| 7.44 | 5.82 |  |  | Active | CC(C)N1CCn2c(c(C3CCCCC3)c3ccc(C(=O)O)cc32)-c2ccccc21 | > 20000 nM |
